# Results from ChEMBL document CHEMBL4373640, “Synthesis and antitumor activity of aza-brazilan derivatives containing imidazolium salt pharmacophores” (Medchemcomm, 2019).
# System: not listed separately
# Test: Cytotoxicity against human SMMC-7221 cells assessed as reduction in cell viability after 48 hrs by MTS assay
# Format: functional, cell-based
# Settings: SMMC-7221, 48 h
# Outline: (§1)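 Cells (5 × 10^3 per well) were plated 12 h before treatment, then exposed continuously to compound for 48 h. MTS was added, with 1–4 h incubation at 37 °C and OD read at 490 nm. IC50 is the concentration cutting OD by 50% versus untreated cells, taken from dose–response curves. Values are the mean of three independent determinations.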
row,SMILES,IC50 [nM]
1,COc1ccc(C(=O)C[n+]2c(C)n(CCCN3C[C@@H]4Cc5ccccc5[C@@H]4c4cccc(OC)c43)c3ccccc32)cc1,1320
2,COc1ccc(C(=O)C[n+]2cn(CCCN3C[C@@H]4Cc5ccc(Br)cc5[C@@H]4c4cccc(OC)c43)c3cc(C)c(C)cc32)cc1.[Br-],890
3,COc1ccc(C(=O)C[n+]2c(C)n(CCCN3C[C@@H]4Cc5ccc(Br)cc5[C@@H]4c4cccc(OC)c43)c3ccccc32)cc1,930
4,COc1cc2c(cc1OC)[C@@H]1c3cccc(OC)c3N(CCCn3c[n+](Cc4ccc5ccccc5c4)c4cc(C)c(C)cc43)C[C@@H]1C2,1820
5,COc1cccc2c1N(C(=O)CCn1cnc3cc(C)c(C)cc31)C[C@@H]1Cc3ccccc3[C@H]21,> 20000

# System: A549
# Test: Cytotoxicity against human A549 cells assessed as reduction in cell viability after 48 hrs by MTS assay
# Format: functional, cell-based
# Settings: A549, 48 h
# Outline: as §1
row,SMILES,IC50 [nM]
1,COc1ccc(C(=O)C[n+]2c(C)n(CCCN3C[C@@H]4Cc5ccccc5[C@@H]4c4cccc(OC)c43)c3ccccc32)cc1,3650
2,COc1ccc(C(=O)C[n+]2cn(CCCN3C[C@@H]4Cc5ccc(Br)cc5[C@@H]4c4cccc(OC)c43)c3cc(C)c(C)cc32)cc1.[Br-],1530
3,COc1ccc(C(=O)C[n+]2c(C)n(CCCN3C[C@@H]4Cc5ccc(Br)cc5[C@@H]4c4cccc(OC)c43)c3ccccc32)cc1,1220
4,COc1cc2c(cc1OC)[C@@H]1c3cccc(OC)c3N(CCCn3c[n+](Cc4ccc5ccccc5c4)c4cc(C)c(C)cc43)C[C@@H]1C2,5830
5,COc1cccc2c1N(C(=O)CCn1cnc3cc(C)c(C)cc31)C[C@@H]1Cc3ccccc3[C@H]21,> 20000

# System: MCF7
# Test: Cytotoxicity against human MCF7 cells assessed as reduction in cell viability after 48 hrs by MTS assay
# Format: functional, cell-based
# Settings: MCF7, 48 h
# Outline: as §1
row,SMILES,IC50 [nM]
1,COc1ccc(C(=O)C[n+]2c(C)n(CCCN3C[C@@H]4Cc5ccccc5[C@@H]4c4cccc(OC)c43)c3ccccc32)cc1,400
2,COc1ccc(C(=O)C[n+]2cn(CCCN3C[C@@H]4Cc5ccc(Br)cc5[C@@H]4c4cccc(OC)c43)c3cc(C)c(C)cc32)cc1.[Br-],350
3,COc1ccc(C(=O)C[n+]2c(C)n(CCCN3C[C@@H]4Cc5ccc(Br)cc5[C@@H]4c4cccc(OC)c43)c3ccccc32)cc1,1010
4,COc1cc2c(cc1OC)[C@@H]1c3cccc(OC)c3N(CCCn3c[n+](Cc4ccc5ccccc5c4)c4cc(C)c(C)cc43)C[C@@H]1C2,1490
5,COc1cccc2c1N(C(=O)CCn1cnc3cc(C)c(C)cc31)C[C@@H]1Cc3ccccc3[C@H]21,> 20000

# System: MCF7
# Test: Potency index, ratio of cisplatin IC50 to compound IC50 for cytotoxicity against human MCF7 cells by MTS assay
# Format: functional
# Settings: not given
row,SMILES,Ratio IC50
1,COc1ccc(C(=O)C[n+]2cn(CCCN3C[C@@H]4Cc5ccc(Br)cc5[C@@H]4c4cccc(OC)c43)c3cc(C)c(C)cc32)cc1.[Br-],56

# System: SW480
# Test: Cytotoxicity against human SW480 cells assessed as reduction in cell viability after 48 hrs by MTS assay
# Format: functional, cell-based
# Settings: SW480, 48 h
# Outline: as §1
row,SMILES,IC50 [nM]
1,COc1ccc(C(=O)C[n+]2c(C)n(CCCN3C[C@@H]4Cc5ccccc5[C@@H]4c4cccc(OC)c43)c3ccccc32)cc1,1270
2,COc1ccc(C(=O)C[n+]2cn(CCCN3C[C@@H]4Cc5ccc(Br)cc5[C@@H]4c4cccc(OC)c43)c3cc(C)c(C)cc32)cc1.[Br-],1400
3,COc1ccc(C(=O)C[n+]2c(C)n(CCCN3C[C@@H]4Cc5ccc(Br)cc5[C@@H]4c4cccc(OC)c43)c3ccccc32)cc1,1240
4,COc1cc2c(cc1OC)[C@@H]1c3cccc(OC)c3N(CCCn3c[n+](Cc4ccc5ccccc5c4)c4cc(C)c(C)cc43)C[C@@H]1C2,1620
5,COc1cccc2c1N(C(=O)CCn1cnc3cc(C)c(C)cc31)C[C@@H]1Cc3ccccc3[C@H]21,> 20000
